Where two headings read alike, the source gives them in different places.
Key:
HuH7 cells = assay: HuH7 hepatoma cell viability; assay type: cell-based
PfPK9 = PfPK9 (Plasmodium falciparum, UniProt Q8IEG4); assay: ATP-competitive binding assay, GFP-PfPK9 on ATP-sepharose resin; settings: for relative PfPK9 binding compared to negative DMSO control: takinib analog screen at 250 and 500 μM
HsTAK1 = settings: ref Totzke et al., 2017, cited from earlier work
PfCDPK1 = PfCDPK1 (Plasmodium falciparum, UniProt P62344); assay: KINOMEScan affinity for PfCDPK1; assay type: binding
PfPK5 = PfPK5 (Plasmodium falciparum, UniProt P61075); assay: KINOMEScan affinity for PfPK5; assay type: binding
[1] = system: P. berghei EEFs in HuH7 cells; assay: Immunofluorescence analysis of P. berghei EEFs in HuH7 cells; assay type: cell-based, Plasmodium berghei
[2] = system: K63-linked ubiquitin in P. falciparum; assay type: cell-based, Plasmodium falciparum; settings: for K63-linked protein ubiquitination (band intensities relative to DMSO): 30 μM, 24 hrs, ring stage P. falciparum 3D7
Method in brief: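 P. falciparum 3D7 was cultured in RPMI/AlbuMAX II at pH 7.2, 37 °C, under 3% O2, and sorbitol-synchronised. Ring stages (10 h post-reinvasion; 10% parasitemia, 1% haematocrit) were treated 24 h with test compound (30 μM, or 0.001–100 μM) or ≤0.1% DMSO. Cells were saponin-lysed and sonicated, then blotted with anti-K63-linkage ubiquitin, with anti-K48 ubiquitin as control and actin as loading control. Total band intensity was quantified across 2–3 independent experiments.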

[3] = system: P. berghei parasite load in HuH7 cells; assay: P. berghei liver stage parasite load in HuH7 cells; assay type: cell-based, Plasmodium berghei
Method in brief: (§1)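 Hepatoma cells were seeded with test compound (0–100 μM) before infection with 3,000 P. berghei ANKA sporozoites: 15,000 cells/well for HepG2 and 8,000 for HuH7. For HepG2, compound was also added at 0 or 4 hpi. Parasite load was read by luciferase luminescence at 45 h and normalised to 1% DMSO. EC50 came from a variable-slope four-parameter fit, mean ± SEM of n ≥4.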

Solubility = assay type: physicochemical
[4] = system: P. berghei parasite load in HepG2 cells; assay: P. berghei liver stage parasite load in HepG2 cells; assay type: cell-based; settings: Plasmodium berghei, HepG2, read-out: EC50 P. berghei parasite load, HepG2 cells
Method in brief: as §1

[5] = system: blood stage P. falciparum parasites; assay: Inhibition of blood stage P. falciparum parasites; assay type: cell-based, Plasmodium falciparum; settings: 100 μM
HsIRAK4 = settings: read-out: IC50 HsIRAK4; ref Totzke et al., 2017; cited from earlier work
HsIRAK1 = settings: read-out: IC50 HsIRAK1; ref Totzke et al., 2017; cited from earlier work
HepG2 cells = assay: HepG2 hepatoma cell viability; assay type: cell-based
Method in brief: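 HepG2 cells (15,000/well) were seeded with test compound, then infected with 3,000 P. berghei ANKA sporozoites. Viability was measured after 45 h in the same wells as the parasite-load read-out, using a fluorescence protease-activity assay (an ATP luminescence assay is also described). Signal was normalised to 1% DMSO, and ≥50% loss of viability was the exclusion threshold.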

Chain of PfCDPK1 (P62344 whole entry): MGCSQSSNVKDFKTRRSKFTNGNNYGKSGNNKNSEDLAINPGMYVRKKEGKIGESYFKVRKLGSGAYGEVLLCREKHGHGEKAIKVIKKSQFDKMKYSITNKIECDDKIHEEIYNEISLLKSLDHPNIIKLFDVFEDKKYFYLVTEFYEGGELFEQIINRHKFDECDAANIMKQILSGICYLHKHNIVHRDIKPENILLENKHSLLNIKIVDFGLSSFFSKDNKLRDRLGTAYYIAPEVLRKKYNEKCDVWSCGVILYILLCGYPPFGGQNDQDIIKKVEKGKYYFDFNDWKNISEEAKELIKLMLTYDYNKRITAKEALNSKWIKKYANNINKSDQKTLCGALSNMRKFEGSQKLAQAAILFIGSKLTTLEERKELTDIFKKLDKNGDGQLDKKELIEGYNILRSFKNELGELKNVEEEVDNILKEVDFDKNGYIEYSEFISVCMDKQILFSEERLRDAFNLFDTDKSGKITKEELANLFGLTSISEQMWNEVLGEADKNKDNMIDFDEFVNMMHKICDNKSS
Chain of PfPK5 (P61075 whole entry): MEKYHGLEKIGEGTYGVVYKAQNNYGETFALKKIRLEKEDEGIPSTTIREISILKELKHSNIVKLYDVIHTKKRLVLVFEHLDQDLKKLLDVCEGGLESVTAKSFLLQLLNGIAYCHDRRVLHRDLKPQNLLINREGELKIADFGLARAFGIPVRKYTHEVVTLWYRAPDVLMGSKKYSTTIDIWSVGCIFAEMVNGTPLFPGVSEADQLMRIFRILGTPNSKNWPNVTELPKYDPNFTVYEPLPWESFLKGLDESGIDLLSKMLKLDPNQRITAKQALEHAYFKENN

SMILES: CCCn1c(NC(=O)c2cccc(C(=O)O)c2)nc2ccccc21 [HS220]
- change in HuH7 viability upon treatment (HuH7 cells): no significant change
- decrease of cell viability (HuH7 cells; HuH7, any concentration tested): ≤ 30%
- PfPK9 binding affinity, fold less potent than takinib (PfPK9; HS220 vs takinib): 8.9 fold
- Kd (PfPK9; read-out: Kd(app) PfPK9 binding, converted from EC50, dose-response 0–500 μM): 4.1 ± 0.8 µM
- relative PfPK9 binding compared to negative DMSO control (PfPK9): > 3 fold
- HsTAK1 inhibition, fold less potent than takinib (HsTAK1; HS220 vs takinib): 160,000 fold
- effect on HsTAK1 activity (HsTAK1): little or no effect
- Kd (PfCDPK1; read-out: Kd PfCDPK1, tested up to 30 μM, KINOMEScan): > 30 µM
- Kd (PfPK5; read-out: Kd PfPK5, tested up to 30 μM, KINOMEScan): > 30 µM
- number of EEFs ([1]; 30 μM, 0–48 hpi): did not change
- EEF size ([1]; 30 μM, 0–48 hpi, vs DMSO): significantly increased
- EEF size ([1]; 100 μM, 0–48 hpi): not affected
- number of EEFs ([1]; 100 μM, 0–48 hpi): decreased
- K63-linked protein ubiquitination (band intensities relative to DMSO) [2]: decrease
- EC50 ([3]; read-out: EC50 P. berghei parasite load, HuH7 cells): 43 ± 3.8 µM

SMILES: NC(=O)c1cccc(C(=O)Nc2nc3ccccc3s2)c1 [HS230]
- relative PfPK9 binding compared to negative DMSO control (PfPK9): > 3 fold
- effect on HsTAK1 activity (HsTAK1): little or no effect
- solubility (Solubility): poor

SMILES: CCCn1/c(=N/C(=O)c2cccc(C(N)=O)c2)[nH]c2ccccc21 [takinib]
- decrease of cell viability (HuH7 cells; HuH7, tested up to 200 μM): ≤ 40%
- EC50 [4]: 6.7 ± 1.3 µM
- inhibition of blood stage P. falciparum parasites [5]: inhibits
- IC50 (HsIRAK4): 0.12 µM
- Kd (PfPK9): 0.46 ± 0.1 µM
- IC50 (HsTAK1; read-out: IC50 HsTAK1): 0.0095 µM
- Kd (PfCDPK1): > 30 µM
- IC50 (HsIRAK1): 0.39 µM
- Kd (PfPK5): > 30 µM
- EEF size ([1]; 10 μM, 0–24, 24–48 and 0–48 hpi, vs DMSO): significantly increased
- number of EEFs (infected cells) ([1]; 10 μM, all time periods): not affected
- number of EEFs ([1]; 30 μM, 0–24 hpi or 0–48 hpi): decreased
- EEF size ([1]; 30 μM, 0–24 hpi or 24–48 hpi): increased
- decrease of HepG2 viability (HepG2 cells; 30 μM, relative to DMSO): ≤ 50%
- decrease of cell viability (HepG2 cells; HepG2, tested up to 200 μM): ≤ 40%
- K63-linked protein ubiquitination (band intensities relative to DMSO) [2]: decreased
- K63-linked ubiquitin signal (total intensity of all bands) ([2]; 30 and 100 μM): significantly decreased
- K48-linked ubiquitin signal (control) ([2]; dose-response 0.001–100 μM): no change
- EC50 ([3]; Plasmodium berghei, Huh-7, read-out: EC50 P. berghei parasite load): 7.3 ± 0.99 µM
